From ChEMBL document CHEMBL1152997, “Prevalence of and molecular basis for tuberculosis drug resistance in the Republic of Georgia: validation of a QIAplex system for detection of drug resistance-related mutations” (2008) come the findings set out here.

Type in all cases: functional
The subject of assay [1] is Mycobacterium tuberculosis. The assay is described as follows: Antimycobacterial activity against Mycobacterium tuberculosis clinical isolates from tuberculosis patient assessed as percent resistant isolates at 2 ug/ml by absolute-concentration method. An outline of the steps: (§1)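 Consecutive clinical M. tuberculosis isolates (196), Tbilisi, Jan–Mar 2006, primary culture on Lowenstein-Jensen medium. Suspension adjusted to 1 McFarland in sterile saline. 0.2 ml was plated onto drug-containing solid medium: a 10-fold dilution series for the 2, 4 and 40 µg/ml media, and a 100-fold dilution for the 0.2 µg/ml medium. Incubation at 37°C, 5–10% CO2, 28 days.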

Assay [2] has as its system Mycobacterium tuberculosis. Briefly: Antimycobacterial activity against Mycobacterium tuberculosis clinical isolates from tuberculosis patient assessed as percent resistant isolates at 0.2 ug/ml by absolute-concentration method. An outline of the steps:
as §1

The subject of assay [3] is Mycobacterium tuberculosis. Briefly: Antimycobacterial activity against Mycobacterium tuberculosis clinical isolates from tuberculosis patient assessed as percent resistant isolates at 40 ug/ml by absolute-concentration method. An outline of the steps: as §1
Assay [4] concerns Mycobacterium tuberculosis. The assay is described as follows: Antimycobacterial activity against Mycobacterium tuberculosis clinical isolates from tuberculosis patient assessed as percent resistant isolates at 4 ug/ml by absolute-concentration method. An outline of the steps: as §1

Take `CC[C@@H](CO)NCCN[C@@H](CC)CO` [ETHAMBUTOL]: in assay [1], the Activity is 2.6%.

As for `NNC(=O)c1ccncc1` [ISONIAZID], the Activity in assay [2] is 20.9%.

With `CO[C@H]1/C=C/O[C@@]2(C)Oc3c(C)c(O)c4c(O)c(c(/C=N/N5CCN(C)CC5)c(O)c4c3C2=O)NC(=O)/C(C)=C\C=C\[C@H](C)[C@H](O)[C@@H](C)[C@@H](O)[C@@H](C)[C@H](OC(C)=O)[C@@H]1C` [RIFAMPIN], the Activity in assay [3] was 9.2%.

For the compound `CN[C@@H]1[C@H](O[C@H]2[C@H](O[C@H]3[C@H](O)[C@@H](O)[C@H](N=C(N)N)[C@@H](O)[C@@H]3N=C(N)N)O[C@@H](C)[C@]2(O)C=O)O[C@@H](CO)[C@H](O)[C@H]1O` [STREPTOMYCIN], in assay [4], the Activity is 25%.
